Key:
[1] = tested on: H3N2 subtype; assay: Antiviral activity against Influenza A virus A/HK/7/87(H3N2) infected in MDCK cells assessed as reduction in virus-induced cytopathic effect after 3 days by microscopic method; assay type: functional, organism-based; conditions: A/Hong Kong/7/1987(H3N2), 72 h
Procedure, shortened: (§1)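 Semi-confluent MDCK cells were infected at an MOI of 0.0004 PFU/cell in Ultra-MDCK infection medium with 2 μg/mL TPCK-trypsin, together with compounds. After 3 days at 35 °C, CPE was scored by microscopy and confirmed by MTS formazan viability. EC50 is the concentration giving 50% inhibition of virus-induced CPE. Values are means of two to five independent tests.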

[2] = tested on: Influenza A virus; assay: Antiviral activity against Influenza A virus A/PR/8/34(H1N1) GFP-fused pseudotyped lentiviral particle expressing H1-HA/N1-NA infected in MDCK cells assessed as inhibition of pseudoparticle entry at 2 uM after 3 days by flow cytometry relative to control; assay type: functional; conditions: A/Puerto Rico/8/1934(H1N1), 72 h
Procedure, shortened: (§2)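 MDCK cells were seeded at 7500/well and one day later were exposed to compounds plus GFP lentiviral pseudoparticles bearing A/PR/8/34 H1-HA and N1-NA, with HA0 activated by trypsin. After 3 days the cells were trypsinized, fixed in paraformaldehyde and analysed for GFP by flow cytometry. Entry inhibition was taken as the reduction in GFP signal. Data are the mean ± SEM of four independent experiments.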

[3] = tested on: Influenza B virus; assay: Antiviral activity against Influenza B virus B/Ned/537/05 infected in MDCK cells after 3 days by MTS assay; assay type: functional, organism-based; conditions: B/Ned/537/05, MDCK, 72 h
Procedure, shortened: (§3)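 Semi-confluent MDCK cells were infected at an MOI of 0.0004 PFU/cell in Ultra-MDCK infection medium with 2 μg/mL TPCK-trypsin, together with compounds. After 3 days at 35 °C, CPE was scored by microscopy and confirmed by MTS formazan viability. Values are means of two to five independent tests.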

[4] = tested on: MDCK; assay: Cytotoxicity against MDCK cells assessed as reduction in cell viability after 3 days by MTS assay; assay type: cell-based, Canis lupus familiaris; conditions: dog, mdck, 72 h
[5] = tested on: Influenza A virus; assay: Antiviral activity against Influenza A virus A/PR/8/34(H1N1) infected in MDCK cells after 3 days by MTS assay; assay type: functional, organism-based, A/Puerto Rico/8/1934(H1N1); conditions: Influenza A virus, A/Puerto Rico/8/1934(H1N1), MDCK, 72 h; procedure, shortened: as §1
[6] = tested on: H3N2 subtype; assay: Antiviral activity against Influenza A virus A/HK/7/87(H3N2) infected in MDCK cells after 3 days by MTS assay; assay type: functional, organism-based; conditions: A/Hong Kong/7/1987(H3N2), 72 h; procedure, shortened: as §1
[7] = Cytotoxicity against MDCK cells assessed as alteration in cell morphology after 3 days by microscopic method; assay type: cell-based, Canis lupus familiaris; conditions: dog
Procedure, shortened: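 Mock-infected MDCK cells were treated with compounds in parallel with the antiviral assay, 3 days at 35 °C. MCC is the concentration causing minimal change in cell morphology by microscopy. CC50 is the 50% cytotoxic concentration by MTS formazan viability assay.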

[8] = tested on: Influenza A virus; assay: Antiviral activity against Influenza A virus A/PR/8/34(H1N1) GFP-fused pseudotyped lentiviral particle expressing H1-HA/N1-NA infected in MDCK cells assessed as inhibition of pseudoparticle entry at 10 uM after 3 days by flow cytometry relative to control; assay type: functional; conditions: A/Puerto Rico/8/1934(H1N1), 72 h; procedure, shortened: as §2
[9] = tested on: Influenza A virus; assay: Antiviral activity against Influenza A virus A/PR/8/34(H1N1) infected in MDCK cells assessed as reduction in virus-induced cytopathic effect after 3 days by microscopic method; assay type: functional, organism-based, A/Puerto Rico/8/1934(H1N1); conditions: Influenza A virus, A/Puerto Rico/8/1934(H1N1), MDCK, 72 h; procedure, shortened: as §1
[10] = tested on: Influenza A virus; assay: Antiviral activity against Influenza A virus A/Virginia/ATCC3/2009(H1N1pdm) infected in MDCK cells after 3 days by MTS assay; assay type: functional, organism-based, Influenza A virus (A/Virginia/03/2009(H1N1)); conditions: 72 h; procedure, shortened: as §1
[11] = tested on: Influenza A virus; assay: Antiviral activity against Influenza A virus A/Virginia/ATCC3/2009(H1N1pdm) infected in MDCK cells assessed as reduction in virus-induced cytopathic effect after 3 days by microscopic method; assay type: functional, organism-based, Influenza A virus (A/Virginia/03/2009(H1N1)); conditions: 72 h; procedure, shortened: as §1
[12] = tested on: Influenza B virus; assay: Antiviral activity against Influenza B virus B/Ned/537/05 infected in MDCK cells assessed as reduction in virus-induced cytopathic effect after 3 days by microscopic method; assay type: functional, organism-based; conditions: B/Ned/537/05, MDCK, 72 h; procedure, shortened: as §3

With CCCCCCCCCCOCc1cn(CCOCCOCCOCCOCc2cn([C@H]3C(=O)N[C@@H]4Cc5ccc(c(Cl)c5)Oc5cc6cc(c5O)Oc5ccc(cc5Cl)[C@@H](O[C@@H]5O[C@H](CO)[C@@H](O)[C@H](O)[C@H]5NC(C)=O)[C@H]5NC(=O)[C@H](NC(O)[C@@H]6NC(=O)[C@@H](NC4=O)c4cc(O)cc(c4)Oc4cc3ccc4O)c3ccc(O)c(c3)-c3c(O)cc(O)cc3[C@H](C(=O)O)NC5=O)nn2)nn1 (some centres not stated) the EC50 [1] was 1.6 µM, the inhibition at 2 µM [2] was 56% and the EC50 [3] was under 0.8 µM. For the same molecule, the CC50 [4] was at least 82 µM, the EC50 [5] was 1.5 µM and the EC50 [6] was 1.3 µM. For the same molecule, the MCC at 72 h [7] was at least 20 µM, the inhibition at 10 µM [8] was 92% and the EC50 [9] was 1.6 µM. It also gave an EC50 [10] of 1.8 µM, an EC50 [11] of 1.8 µM and an EC50 [12] of over 100 µM.
